Assay results as given in ChEMBL document CHEMBL3102846 (Eur J Med Chem, 2014).
One block for each molecule: values may come before it. Calls of active or inactive are those of the source. The rule behind the calls is not given here.

Legend:
[1] = Inhibition of Wnt3A/beta-catenin signaling in HEK293 cells at 20 uM after 24 hrs by firefly/renilla dual luciferase reporter gene assay relative to vehicle-treated control; assay type: cell-based; set-up: scale not given: the % may be the effect or the level left; conditions: Homo sapiens
Summary of the method: (§1)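 HEK293T cells were co-transfected with TOPglow (or FOPglow) plus pCMV Renilla. At 20 h they were reseeded at 18×10^3/well and treated for 24 h with Wnt-3A conditioned medium (from L-Wnt-3A cells) plus analogs (0.01–20 µM; DMSO ≤0.1%). Firefly/Renilla dual-luciferase ratios were expressed as % of DMSO under Wnt-3A. EC50 was taken from sigmoidal concentration–response fits; three independent experiments.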

[2] = Inhibition of Wnt3A/beta-catenin signaling in HEK293 cells at 10 uM after 24 hrs by firefly/renilla dual luciferase reporter gene assay relative to vehicle-treated control; assay type: cell-based; set-up: scale not given: the % may be the effect or the level left; conditions: Homo sapiens; summary of the method: as §1
[3] = Inhibition of Wnt3A/beta-catenin signaling in HEK293 cells at 1 uM after 24 hrs by firefly/renilla dual luciferase reporter gene assay relative to vehicle-treated control; assay type: cell-based; set-up: scale not given: the % may be the effect or the level left; conditions: Homo sapiens; summary of the method: as §1
[4] = Inhibition of Wnt3A/beta-catenin signaling in human U2OS cells assessed as reduction in nuclear beta-catenin accumulation at 5 uM after 24 hrs by Western blot analysis; assay type: cell-based
Summary of the method: (§2)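 U2OS cells were pretreated with analogs for 24 h, and cytoplasmic and nuclear fractions were prepared for β-catenin immunoblotting. α-Tubulin (cytoplasmic) and lamin A/C (nuclear) were loading references. Bands were quantified by densitometry and expressed as % of DMSO-treated cells, with at least triplicate experiments.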

[5] = Inhibition of Wnt3A/beta-catenin signaling in HEK293 cells after 24 hrs by firefly/renilla dual luciferase reporter gene assay relative to curcumin; assay type: cell-based; conditions: Homo sapiens
Summary of the method: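 EC50s came from the HEK293T TOPglow/Renilla dual-luciferase assay with Wnt-3A conditioned medium and 24 h compound exposure (0.01–20 µM), using sigmoidal fits; three independent experiments.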

[6] = Inhibition of Wnt3A/beta-catenin signaling-mediated Tcf4 transcriptional activity in human HEK293T cells at dual luciferase reporter gene assay EC50 after 24 hrs by FOPglow reporter gene assay; set-up: scale not given: the % may be the effect or the level left
[7] = Inhibition of Wnt3A/beta-catenin signaling-mediated Tcf4 transcriptional activity in human U2OS cells at 1 uM after 24 hrs by FOPglow reporter gene assay; assay type: cell-based
Summary of the method: (§3)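 U2OS cells (1.0×10^5/well, 90–95% confluent) were co-transfected with TOPglow or FOPglow (0.3 µg) plus pCMV Renilla. At 20 h they were treated for 24 h with Wnt-3A conditioned medium and analogs. Firefly luciferase was normalized to Renilla and expressed as % of DMSO-treated samples; mean ± S.E.M of three independent experiments.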

[8] = Inhibition of Wnt3A/beta-catenin signaling in human U2OS cells assessed as effect on cytoplasmic beta-catenin level at 5 uM after 24 hrs by Western blot analysis; assay type: cell-based; summary of the method: as §2
[9] = Inhibition of Wnt3A/beta-catenin signaling in HEK293 cells at 5 uM after 24 hrs by firefly/renilla dual luciferase reporter gene assay relative to vehicle-treated control; assay type: cell-based; set-up: scale not given: the % may be the effect or the level left; conditions: Homo sapiens; summary of the method: as §1
U2OS [10] = assay: Downregulation of MMP9 protein expression in human U2OS cells at 1 to 5 uM after 24 hrs by Western blot analysis; assay type: functional, cell-based
Summary of the method: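 U2OS cells were exposed to analogs or DMSO vehicle for 24 h, then total protein was collected and MMP-9 immunoblotted. Blots were repeated at least in triplicate.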

U2OS [11] = assay: Antiinvasive activity in human U2OS cells at 5 uM after 24 hrs by matrigel assay; assay type: functional
Summary of the method: (§4)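 U2OS osteosarcoma cells were pretreated with analogs for 24 h, and viability was confirmed by trypan blue. Cells were then seeded at 1.5×10^5 in serum-free medium onto inserts precoated with 30 µg Matrigel (8 µm pore), with McCoy's 5A plus 15% FBS below as chemoattractant. After 48 h of invasion, cells were fixed in 70% ethanol, stained with 0.2% crystal violet, and counted in ten random fields at 200×. Values are % of DMSO control; n=3.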

[12] = Inhibition of Wnt3A/beta-catenin signaling in HEK293 cells after 24 hrs by firefly/renilla dual luciferase reporter gene assay; assay type: cell-based; conditions: Homo sapiens, HEK293, 24 h; summary of the method: as §1
HEK293T (human) = assay: Cytotoxicity against human HEK293T cells at dual luciferase reporter gene assay EC50 after 24 hrs by MTS assay
U2OS [13] = assay: Antiinvasive activity in human U2OS cells at 1 uM after 24 hrs by matrigel assay; assay type: functional; summary of the method: as §4
[14] = Inhibition of Wnt3A/beta-catenin signaling-mediated Tcf4 transcriptional activity in human U2OS cells at 5 uM after 24 hrs by FOPglow reporter gene assay; assay type: cell-based; summary of the method: as §3
[15] = Inhibition of Wnt3A/beta-catenin signaling-mediated Tcf4 transcriptional activity in human U2OS cells at 10 uM after 24 hrs by FOPglow reporter gene assay; assay type: cell-based; summary of the method: as §3
[16] = Inhibition of Wnt3A/beta-catenin signaling-mediated Tcf4 transcriptional activity in human U2OS cells at 20 uM after 24 hrs by FOPglow reporter gene assay; assay type: cell-based; summary of the method: as §3

Structure (SMILES): COc1ccc(/C=C2\CCC/C(=C\c3ccc(OC)c(O)c3)C2=O)cc1O
activity [1]: 21.4% | activity [2]: 24.7% | activity [3]: 37.3% | inhibition [4]: Active | fold change (FC) [5]: 59.7 | activity [6]: 93.8% | inhibition [7]: 25.7% | inhibition [8]: inactive | activity [9]: 27.7% | activity (U2OS [10]): Active | Activity (U2OS [11]): 81.6% | EC50 [12]: 300 nM | Activity (HEK293T (human)): 91.6% | Activity (U2OS [13]): 34.8%

Structure (SMILES): COc1ccc(/C=C2\CC/C(=C\c3ccc(OC)c(O)c3)C2=O)cc1O
activity [1]: 39.2% | activity [2]: 39.5% | activity [3]: 52.6% | inhibition [4]: inactive | fold change (FC) [5]: 40.4 | activity [6]: 110% | inhibition [7]: 25.7% | inhibition [8]: inactive | activity [9]: 45% | EC50 [12]: 500 nM | Activity (HEK293T (human)): 86.9%

Structure (SMILES): O=C1/C(=C/c2ccc(O)cc2)CCC/C1=C\c1ccc(O)cc1
activity [1]: 16.7% | activity [2]: 26.3% | activity [3]: 51.9% | inhibition [4]: inactive | fold change (FC) [5]: 25.8 | activity [6]: 85.1% | inhibition [7]: 25.7% | inhibition [8]: inactive | activity [9]: 26.9% | EC50 [12]: 800 nM

The remaining molecules from weak to strong by EC50 [12], led by results:

EC50 [12]: 20700 nM
Structure (SMILES): COc1cc(/C=C/C(=O)CC(=O)/C=C/c2ccc(O)c(OC)c2)ccc1O [CURCUMIN]
activity [1]: 62.8% | activity [2]: 82.5% | activity [3]: 99.4% | activity [6]: 89.3% | inhibition [15]: 27.1% | inhibition [16]: 59.4% | activity [9]: 98.2% | Activity (U2OS [11]): 29%

EC50 [12]: 3200 nM
Structure (SMILES): O=C(/C=C/c1ccc(O)cc1)/C=C/c1ccc(O)cc1
activity [1]: 37.8% | activity [2]: 52% | activity [3]: 62.3% | inhibition [4]: Active | fold change (FC) [5]: 6.5 | activity [6]: 100% | inhibition [7]: 25.7% | inhibition [8]: inactive | activity [9]: 51.3% | activity (U2OS [10]): Active | Activity (U2OS [11]): 76.2% | Activity (U2OS [13]): 34.8%

EC50 [12]: 1800 nM
Structure (SMILES): COc1ccc(/C=C/C(=O)/C=C/c2ccc(OC)c(O)c2)cc1O
activity [2]: 34.4% | activity [3]: 82.5% | inhibition [4]: inactive | fold change (FC) [5]: 11.2 | activity [6]: 105% | inhibition [8]: inactive | activity [9]: 38.8% | Activity (HEK293T (human)): 86.6% | inhibition [14]: 49.4%

EC50 [12]: 400 nM
Structure (SMILES): O=C1/C(=C/c2ccc(O)cc2)CC/C1=C\c1ccc(O)cc1
activity [1]: 8% | activity [2]: 19.6% | activity [3]: 34.3% | inhibition [4]: Active | fold change (FC) [5]: 50.5 | activity [6]: 101% | inhibition [7]: 25.7% | inhibition [8]: inactive | activity [9]: 28.3% | activity (U2OS [10]): Active | Activity (U2OS [11]): 72.8% | Activity (HEK293T (human)): 81.4% | Activity (U2OS [13]): 34.8%
